The source made the active and inactive calls. No cut-off for these calls is given here.

Consider 9 compounds from ChEMBL document CHEMBL2150901, “Synthesis and biological activity of tricyclic cycloalkylimidazo-, pyrimido- and diazepinopurinediones” (Eur J Med Chem, 2011).

The subject of data set [1] is Mus musculus. Briefly: Anticonvulsant activity in F1 albino mouse assessed as protection against maximal electroshock-induced seizures at 300 mg/kg, ip after 0.25 hrs. Further details: dose 300 mg/kg. The data set is classed as functional, organism-based. In a few lines:
(§1)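 Male albino F-1 mice (18–25 g), groups of 1–5 (rotorod 2–8). Compound given ip as a suspension in 0.5% methylcellulose at 30, 100 and 300 mg/kg. Seizures by maximal electroshock or subcutaneous pentylenetetrazole; neurotoxicity by rotorod. Read at 0.5 and 4 h, with some at 0.25, 1 and 2 h. Value is the minimum active dose, with protected (or toxic)/tested animals.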
(In general: The maximal electroshock test induces tonic seizures with an electrical stimulus.)

The subject of data set [2] is Mus musculus. Briefly: Anticonvulsant activity in F1 albino mouse assessed as protection against maximal electroshock-induced seizures at 300 mg/kg, ip after 0.5 hrs. The data set is classed as functional, organism-based. Also on record: dose 300 mg/kg. In outline:
as §1

The test system of data set [3] is Mus musculus. Briefly: Anticonvulsant activity in F1 albino mouse assessed as protection against maximal electroshock-induced seizures at 300 mg/kg, ip after 1 hr. It counts as functional, organism-based. Also on record: dose 300 mg/kg. In outline:
as §1

Data set [4] relates to Mus musculus. Briefly: Anticonvulsant activity in F1 albino mouse assessed as protection against maximal electroshock-induced seizures at 300 mg/kg, ip after 4 hrs. It counts as functional, organism-based. Also on record: dose 300 mg/kg. In a few lines:
as §1

Data set [5] relates to Mus musculus. Briefly: Anticonvulsant activity in F1 albino mouse assessed as protection against subcutaneous pentylenetetrazole-induced seizures at 300 mg/kg, ip after 0.25 hrs. Also on record: dose 300 mg/kg. The data set is classed as functional, organism-based. In a few lines: as §1
For data set [6], the system named is Mus musculus. Briefly: Anticonvulsant activity in F1 albino mouse assessed as protection against subcutaneous pentylenetetrazole-induced seizures at 300 mg/kg, ip after 0.5 hrs. The data set is classed as functional, organism-based. Also on record: dose 300 mg/kg. In a few lines: as §1
Data set [7] has as its system Mus musculus. Briefly: Anticonvulsant activity in F1 albino mouse assessed as protection against subcutaneous pentylenetetrazole-induced seizures at 300 mg/kg, ip after 1 hr. The data set is classed as functional, organism-based. Further details: dose 300 mg/kg. In a few lines:
as §1

Data set [8] deals with Mus musculus. Briefly: Anticonvulsant activity in F1 albino mouse assessed as protection against subcutaneous pentylenetetrazole-induced seizures at 300 mg/kg, ip after 4 hrs. The data set is classed as functional, organism-based. Also on record: dose 300 mg/kg. In outline:
as §1

Data set [9] concerns Mus musculus. Briefly: Neurotoxicity in F1 albino mouse assessed as minimal motor impairment at 300 mg/kg, ip after 0.25 hrs by rotorod test. It counts as toxicity, organism-based. Also on record: dose 300 mg/kg, route intraperitoneal. Particulars: in vivo. In outline: as §1
On the technique in general: The rotarod test checks motor coordination on a turning rod.

Data set [10] deals with Mus musculus. Briefly: Neurotoxicity in F1 albino mouse assessed as minimal motor impairment at 300 mg/kg, ip after 0.5 hrs by rotorod test. It counts as toxicity, organism-based. Also on record: dose 300 mg/kg, route intraperitoneal. The following applies: in vivo. In outline:
as §1

In data set [11] the test system is Mus musculus. Briefly: Neurotoxicity in F1 albino mouse assessed as minimal motor impairment at 300 mg/kg, ip after 1 hr by rotorod test. It counts as toxicity, organism-based. Further details: dose 300 mg/kg, route intraperitoneal. Particulars: in vivo. In a few lines: as §1
The test system of data set [12] is Mus musculus. Briefly: Neurotoxicity in F1 albino mouse assessed as minimal motor impairment at 300 mg/kg, ip after 4 hrs by rotorod test. It counts as toxicity, organism-based. Further details: dose 300 mg/kg, route intraperitoneal. The following applies: in vivo. In a few lines:
as §1

The next data set is filed under the species Rattus norvegicus. Briefly: Selectivity ratio of Ki for adenosine A1 receptor in rat brain cortical membrane to Ki for adenosine A2A receptor in rat brain striatal membrane. The data set is classed as cell membranes. In a few lines: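 Ki ratios from radioligand competition binding. Rat A1 used brain cortical membranes and rat A2A used brain striatal membranes. Human A1 and A2A used membranes of CHO cells expressing the receptors. A1 radioligand [³H]CCPA; A2A radioligand [³H]MSX-2. Potent compounds were tested at 6–7 concentrations spanning 3 orders of magnitude.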

A further data set concerns the target Adenosine receptor A2a (Rattus norvegicus, UniProt P30543). Briefly: Displacement of [3H]MSX-2 from adenosine A2A receptor in rat brain striatal membrane. The data set is classed as cell membranes.
Data set [13] addresses T1, Adenosine receptor A1 (Rattus norvegicus) (UniProt P25099).
T1 sequence (whole entry): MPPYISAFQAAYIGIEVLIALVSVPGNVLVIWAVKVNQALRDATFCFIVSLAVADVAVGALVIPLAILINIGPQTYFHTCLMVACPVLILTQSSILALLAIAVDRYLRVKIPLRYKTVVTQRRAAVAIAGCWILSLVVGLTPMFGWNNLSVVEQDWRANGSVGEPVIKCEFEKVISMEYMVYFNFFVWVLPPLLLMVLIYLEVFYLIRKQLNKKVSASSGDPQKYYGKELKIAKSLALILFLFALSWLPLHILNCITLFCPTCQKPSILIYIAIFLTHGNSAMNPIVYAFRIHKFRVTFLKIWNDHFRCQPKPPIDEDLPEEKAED
Briefly: Displacement of [3H]CCPA from adenosine A1 receptor in rat brain cortical membrane at 25 uM. The data set is classed as cell membranes. Background: Displacement assays read how much labelled ligand stays bound in the presence of the test substance.

For a further data set, the target named is T2, Adenosine receptor A1 (Rattus norvegicus, UniProt P25099).
T2 sequence (P25099 whole entry): T1 sequence (whole entry)
Briefly: Displacement of [3H]CCPA from adenosine A1 receptor in rat brain cortical membrane. It counts as cell membranes.

Adenosine receptor A2a, sequence (P30543 whole entry): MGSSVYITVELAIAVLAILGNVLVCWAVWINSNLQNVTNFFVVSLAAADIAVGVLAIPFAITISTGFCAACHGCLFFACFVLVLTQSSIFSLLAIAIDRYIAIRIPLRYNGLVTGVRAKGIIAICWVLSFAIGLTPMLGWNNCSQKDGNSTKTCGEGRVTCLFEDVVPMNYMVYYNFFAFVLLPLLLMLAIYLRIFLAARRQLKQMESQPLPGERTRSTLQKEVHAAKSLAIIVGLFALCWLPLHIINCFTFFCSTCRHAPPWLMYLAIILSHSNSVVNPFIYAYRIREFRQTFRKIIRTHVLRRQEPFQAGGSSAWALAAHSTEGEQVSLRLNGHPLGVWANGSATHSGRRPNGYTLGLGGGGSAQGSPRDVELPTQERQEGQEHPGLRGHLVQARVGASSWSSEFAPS

Usually Ki stands for a measure of affinity in units of concentration, obtained from inhibition or displacement. Lower therefore signals a stronger hold on the target. A word on the inhibition: it is the share of the control response that was lost under treatment. Regarding `CC1CCCCC1N1CCCn2c1nc1c2c(=O)n(C)c(=O)n1C` (mixture of isomers), the outcome in the data set with Mus musculus [1], with Mus musculus [2], in the data set on Mus musculus [3], in the data set on Mus musculus [4], in the data set with Mus musculus [5] and in the data set on Mus musculus [6] was inactive. Further, the outcome in the data set on Mus musculus [7] and with Mus musculus [8] was inactive. The Activity entry with Mus musculus [9], in the data set on Mus musculus [10], in the data set with Mus musculus [11] and with Mus musculus [12] was “Non-toxic” each time. In the data set listed under Rattus norvegicus, the Ratio Ki is > 23. For the same compound, the Ki at Adenosine receptor A2a is 1080 nM; at Adenosine receptor A1, > 25000 nM. In [13], this compound displayed an inhibition of 31%.
As for `Cn1c(=O)c2c(nc3n2CCCN3C2CC2)n(C)c1=O`, the result in the data set with Mus musculus [1], in the data set with Mus musculus [2], in the data set on Mus musculus [3], with Mus musculus [4], in the data set on Mus musculus [5] and in the data set with Mus musculus [6] was inactive. The outcome in the data set on Mus musculus [7] and in the data set with Mus musculus [8] was inactive. Further, the Activity result with Mus musculus [9] is “Non-toxic”; in the data set on Mus musculus [10], “Toxic”; with Mus musculus [11] it was “Non-toxic”; in the data set on Mus musculus [12] it was “Non-toxic”. In addition, the Ratio Ki in the data set listed under Rattus norvegicus is 20. In addition, the Ki at Adenosine receptor A2a is 1240 nM; on Adenosine receptor A1, ≥ 25000 nM. Besides, the inhibition in data set [13] stood at 43%.
As for `Cn1c(=O)c2c(nc3n2CCCCN3C2CCCCC2)n(C)c1=O`, the result in the data set on Mus musculus [1], in the data set on Mus musculus [2], with Mus musculus [3], in the data set on Mus musculus [4], with Mus musculus [5] and in the data set with Mus musculus [6] was inactive. In addition, the outcome in the data set on Mus musculus [7] and with Mus musculus [8] was inactive. Moreover, the Activity result with Mus musculus [9], with Mus musculus [10], in the data set on Mus musculus [11] and with Mus musculus [12] was “Non-toxic” throughout. Moreover, in the data set filed under Rattus norvegicus, the Ratio Ki was found to be 1. Further, the Ki was 2960 nM at Adenosine receptor A2a and 2130 nM at Adenosine receptor A1.
As for `Cn1c(=O)c2c(nc3n2CCN3CC2CCCCC2)n(C)c1=O`, the outcome in the data set with Mus musculus [1], in the data set on Mus musculus [2], with Mus musculus [3], with Mus musculus [4], in the data set on Mus musculus [5] and with Mus musculus [6] was inactive. The outcome in the data set with Mus musculus [7] and with Mus musculus [8] was inactive. For the same compound, the Activity entry in the data set with Mus musculus [9], in the data set on Mus musculus [10], in the data set with Mus musculus [11] and in the data set on Mus musculus [12] was “Non-toxic” throughout. For the same compound, the Ratio Ki in the data set listed under Rattus norvegicus is > 13. Besides, the Ki on Adenosine receptor A2a is 2000 nM; on Adenosine receptor A1 it was ≥ 25000 nM. Besides, in data set [13], the inhibition came to 41%.
For `Cn1c(=O)c2c(nc3n2CCN3C2CCCC2)n(C)c1=O`, the result in the data set on Mus musculus [1], in the data set with Mus musculus [2], in the data set with Mus musculus [3], in the data set with Mus musculus [4], in the data set with Mus musculus [5] and in the data set on Mus musculus [7] was inactive. The outcome with Mus musculus [8] was inactive. Besides, the result with Mus musculus [6] was Active. The Activity result in the data set on Mus musculus [9] was “Non-toxic”; with Mus musculus [10], “Toxic”; in the data set on Mus musculus [11], “Non-toxic”; in the data set with Mus musculus [12], “Non-toxic”. Moreover, in the data set filed under Rattus norvegicus, the Ratio Ki worked out at 8. The inhibition constant (Ki) on Adenosine receptor A2a was determined as 3100 nM; on Adenosine receptor A1, 25000 nM. The compound also registered an inhibition in data set [13] of 50%.
For the compound `Cn1c(=O)c2c(nc3n2CCN3CCC2=CCCCC2)n(C)c1=O`, the result with Mus musculus [1], in the data set on Mus musculus [2], in the data set on Mus musculus [3], in the data set with Mus musculus [4], with Mus musculus [5] and with Mus musculus [6] was inactive. Besides, the result in the data set on Mus musculus [7] and in the data set on Mus musculus [8] was inactive. Moreover, the Activity entry in the data set with Mus musculus [9] is recorded as “Non-toxic”; in the data set with Mus musculus [10] it was “Non-toxic”; in the data set on Mus musculus [11], “Non-toxic”; in the data set on Mus musculus [12] it was “Toxic”. Further, the Ratio Ki in the data set listed under Rattus norvegicus turned out to be 1. For the same compound, the inhibition constant Ki is 2020 nM on Adenosine receptor A2a and 2450 nM at Adenosine receptor A1.
As for `C[C@H](C1CCCCC1)N1CCCn2c1nc1c2c(=O)n(C)c(=O)n1C`, the result with Mus musculus [1], in the data set on Mus musculus [2], with Mus musculus [3], in the data set on Mus musculus [4], in the data set on Mus musculus [5] and with Mus musculus [6] was inactive. Moreover, the outcome in the data set on Mus musculus [7] and in the data set with Mus musculus [8] was inactive. Further, the Activity result in the data set on Mus musculus [9], in the data set with Mus musculus [10], with Mus musculus [11] and in the data set with Mus musculus [12] was “Non-toxic” each time. In addition, in the data set filed under Rattus norvegicus, the Ratio Ki amounted to 6. The inhibition constant Ki at Adenosine receptor A2a is 1300 nM; on Adenosine receptor A1, 7890 nM.
For the compound `Cn1c(=O)c2c(nc3n2CCCCN3C2CCCC2)n(C)c1=O`, the outcome in the data set with Mus musculus [1], in the data set on Mus musculus [2], in the data set with Mus musculus [3], with Mus musculus [4], in the data set on Mus musculus [5] and with Mus musculus [6] was inactive. Further, the outcome in the data set with Mus musculus [7] and in the data set with Mus musculus [8] was inactive. In addition, the Activity result with Mus musculus [9], in the data set with Mus musculus [10], in the data set on Mus musculus [11] and in the data set with Mus musculus [12] was “Non-toxic” each time. Further, in the data set listed under Rattus norvegicus, the Ratio Ki worked out at 4. Moreover, the Ki stood at 1380 nM at Adenosine receptor A2a and 5060 nM on Adenosine receptor A1.
As for `CC(C1CCCCC1)N1CCCn2c1nc1c2c(=O)n(C)c(=O)n1C` (racemic), the outcome with Mus musculus [1], with Mus musculus [2], with Mus musculus [3], in the data set on Mus musculus [4], in the data set with Mus musculus [5] and with Mus musculus [6] was inactive. In addition, the outcome with Mus musculus [7] and in the data set on Mus musculus [8] was inactive. Also, the Activity result with Mus musculus [9], in the data set with Mus musculus [10], with Mus musculus [11] and in the data set with Mus musculus [12] was “Non-toxic” in each case. The Ratio Ki in the data set listed under Rattus norvegicus worked out at 6. The inhibition constant (Ki) stood at 1240 nM at Adenosine receptor A2a and 7580 nM on Adenosine receptor A1.
